Test results: ChEMBL document CHEMBL3425404, “Structure-activity relationship in a purine-scaffold compound series with selectivity for the endoplasmic reticulum Hsp90 paralog Grp94” (J Med Chem, 2015)
Calls of active or inactive are those of the source. No cut-off for these calls is given here.

Columns and labels:
[1] = target: Heat shock protein HSP 90-alpha (Homo sapiens, UniProt P07900); experiment: Displacement of Cy3B-GM from recombinant Hsp90alpha (unknown origin) after 24 hrs by fluorescence polarization assay
Endoplasmin = Endoplasmin (Canis lupus familiaris, UniProt P41148); experiment: Displacement of Cy3B-GM from recombinant Grp94 (unknown origin) after 24 hrs by fluorescence polarization assay
[2] = target: T1, Heat shock protein 75 kDa, mitochondrial (Homo sapiens, UniProt Q12931); experiment: Displacement of PU-FITC3 from recombinant TRAP-1 (unknown origin) after 24 hrs by fluorescence polarization assay
T1 sequence (Q12931 whole entry): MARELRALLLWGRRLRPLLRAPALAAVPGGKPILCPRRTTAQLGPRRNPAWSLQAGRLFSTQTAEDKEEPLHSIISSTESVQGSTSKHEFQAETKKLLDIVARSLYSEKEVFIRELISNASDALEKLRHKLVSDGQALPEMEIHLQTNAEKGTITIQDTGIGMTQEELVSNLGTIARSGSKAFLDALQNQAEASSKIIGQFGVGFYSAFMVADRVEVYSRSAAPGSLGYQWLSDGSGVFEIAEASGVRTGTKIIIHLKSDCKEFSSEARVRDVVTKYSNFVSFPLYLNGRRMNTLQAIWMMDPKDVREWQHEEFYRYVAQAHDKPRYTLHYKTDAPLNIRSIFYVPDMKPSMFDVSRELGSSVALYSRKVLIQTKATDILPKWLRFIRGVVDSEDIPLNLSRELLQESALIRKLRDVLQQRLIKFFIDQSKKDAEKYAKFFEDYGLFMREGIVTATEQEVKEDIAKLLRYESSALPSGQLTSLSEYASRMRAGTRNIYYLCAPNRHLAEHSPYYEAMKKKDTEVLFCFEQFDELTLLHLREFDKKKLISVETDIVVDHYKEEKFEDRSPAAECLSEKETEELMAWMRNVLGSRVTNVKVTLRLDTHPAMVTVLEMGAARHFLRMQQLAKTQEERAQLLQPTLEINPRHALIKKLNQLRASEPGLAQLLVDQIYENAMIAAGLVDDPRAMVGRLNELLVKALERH

[3] = Cytotoxicity against human SKBR3 cells assessed as cell viability at 100 uM after 72 hrs by CellTiter-Glo assay; type: cell-based; settings: sk-br-3, 72 h
In short: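 SKBr3 cells were grown in McCoy's 5A with 10% FBS and Pen/Strep at 37 °C. They were exposed 72 h to vehicle or compound in quadruplicate wells. Viability was read by CellTiter-Glo luminescence (ATP content), with mean ± error, n = 4.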

[4] = target: Heat shock protein HSP90 (Homo sapiens) (UniProt P07900+P08238); experiment: Inhibition of HSP90 in human SKBR3 cells assessed as induction of HSP70 activity at 100 uM after 24 hrs by Western blot analysis; type: cell-based; settings: SK-BR-3
In short: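 SKBr3 cells (McCoy's 5A, 10% FBS, 1% Pen/Strep, 37 °C, CO2) treated 24 h with DMSO vehicle or compound. Cells lysed in RIPA with protease inhibitors; protein measured by BCA. Lysate (5−50 μg) run on SDS−PAGE, blotted to nitrocellulose, probed for Hsp70 (1:2500) and β-actin. HRP secondary, ECL detection, densitometry; triplicate experiments.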

[5] = target: Heat shock protein HSP 90-beta (Homo sapiens, UniProt P08238)
Homo sapiens = organism: Homo sapiens; experiment: Selectivity ratio of IC50 for recombinant Grp94 (unknown origin) to IC50 for recombinant Hsp90alpha (unknown origin)
[6] = target: MAP kinase-interacting serine/threonine-protein kinase 2 (Homo sapiens) (UniProt Q9HBH9); experiment: Inhibition of human MKNK2 at 10 uM after 1 hr by qPCR analysis relative to control
In short: (§1)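 Compound tested at 10 μM in a scanEDGE 97 active-site competition binding panel. Incubation was 1 h at room temperature, then washing and elution with non-biotinylated ligand. Bead-bound kinase was quantified by qPCR; values are % inhibition.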

[7] = target: Rho-associated protein kinase 2 (Homo sapiens) (UniProt O75116); experiment: Inhibition of human ROCK2 at 10 uM after 1 hr by qPCR analysis relative to control; in short: as §1
Chain of Rho-associated protein kinase 2 (Homo sapiens) (O75116 whole entry, looked up): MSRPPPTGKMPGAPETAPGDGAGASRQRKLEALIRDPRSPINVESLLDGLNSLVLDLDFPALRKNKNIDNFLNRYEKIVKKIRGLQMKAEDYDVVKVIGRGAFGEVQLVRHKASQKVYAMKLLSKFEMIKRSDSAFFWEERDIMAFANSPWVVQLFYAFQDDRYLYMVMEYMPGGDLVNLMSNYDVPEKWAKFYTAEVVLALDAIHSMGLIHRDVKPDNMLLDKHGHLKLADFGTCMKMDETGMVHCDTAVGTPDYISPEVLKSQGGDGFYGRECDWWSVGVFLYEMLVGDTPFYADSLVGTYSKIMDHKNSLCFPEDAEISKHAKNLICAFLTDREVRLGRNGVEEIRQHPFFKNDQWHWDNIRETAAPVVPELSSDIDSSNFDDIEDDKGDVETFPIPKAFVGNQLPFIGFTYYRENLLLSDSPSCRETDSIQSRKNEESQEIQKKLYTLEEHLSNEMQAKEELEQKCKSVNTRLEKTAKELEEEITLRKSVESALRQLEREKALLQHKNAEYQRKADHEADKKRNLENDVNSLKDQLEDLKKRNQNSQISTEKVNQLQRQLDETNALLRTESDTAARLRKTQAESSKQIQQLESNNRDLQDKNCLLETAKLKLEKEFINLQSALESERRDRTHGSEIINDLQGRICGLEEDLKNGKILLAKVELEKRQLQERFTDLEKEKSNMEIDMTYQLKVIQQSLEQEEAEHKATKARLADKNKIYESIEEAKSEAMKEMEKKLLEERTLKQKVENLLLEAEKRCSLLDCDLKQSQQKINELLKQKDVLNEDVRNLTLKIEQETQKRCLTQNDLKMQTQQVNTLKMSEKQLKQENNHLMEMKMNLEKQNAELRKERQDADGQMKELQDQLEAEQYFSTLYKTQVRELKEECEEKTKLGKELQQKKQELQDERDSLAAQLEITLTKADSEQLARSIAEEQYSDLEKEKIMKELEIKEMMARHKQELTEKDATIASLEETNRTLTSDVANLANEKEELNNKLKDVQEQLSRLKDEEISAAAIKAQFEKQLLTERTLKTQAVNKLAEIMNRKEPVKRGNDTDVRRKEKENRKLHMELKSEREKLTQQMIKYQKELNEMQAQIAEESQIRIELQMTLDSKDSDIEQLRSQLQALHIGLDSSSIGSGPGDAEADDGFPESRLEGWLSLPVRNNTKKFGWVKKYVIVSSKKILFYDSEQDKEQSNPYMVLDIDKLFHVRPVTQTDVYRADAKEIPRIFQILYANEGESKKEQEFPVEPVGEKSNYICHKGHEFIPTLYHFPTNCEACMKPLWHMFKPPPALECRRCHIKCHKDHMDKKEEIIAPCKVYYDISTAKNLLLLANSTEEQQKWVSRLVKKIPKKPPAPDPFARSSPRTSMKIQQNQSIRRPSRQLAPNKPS

Chain of Heat shock protein HSP 90-beta (P08238 whole entry): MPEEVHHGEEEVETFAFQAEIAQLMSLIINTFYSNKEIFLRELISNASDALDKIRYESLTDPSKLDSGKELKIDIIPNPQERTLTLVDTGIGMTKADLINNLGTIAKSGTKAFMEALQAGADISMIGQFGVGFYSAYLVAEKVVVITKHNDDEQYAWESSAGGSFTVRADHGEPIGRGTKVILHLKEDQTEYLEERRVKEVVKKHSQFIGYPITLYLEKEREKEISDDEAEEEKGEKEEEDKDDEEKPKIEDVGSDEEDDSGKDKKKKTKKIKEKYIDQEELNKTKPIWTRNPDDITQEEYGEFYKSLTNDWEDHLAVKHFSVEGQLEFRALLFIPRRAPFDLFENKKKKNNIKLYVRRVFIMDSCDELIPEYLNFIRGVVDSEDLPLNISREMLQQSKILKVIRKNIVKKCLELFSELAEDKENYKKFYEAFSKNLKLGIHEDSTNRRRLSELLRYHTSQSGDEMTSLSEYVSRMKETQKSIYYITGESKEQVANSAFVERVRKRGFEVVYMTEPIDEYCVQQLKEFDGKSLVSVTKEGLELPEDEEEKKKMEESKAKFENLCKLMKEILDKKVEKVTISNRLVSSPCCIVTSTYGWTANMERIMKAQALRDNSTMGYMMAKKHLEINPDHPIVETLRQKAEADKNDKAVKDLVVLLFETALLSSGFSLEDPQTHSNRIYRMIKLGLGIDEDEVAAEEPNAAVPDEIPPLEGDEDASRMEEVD
Chain of Endoplasmin (P41148 whole entry): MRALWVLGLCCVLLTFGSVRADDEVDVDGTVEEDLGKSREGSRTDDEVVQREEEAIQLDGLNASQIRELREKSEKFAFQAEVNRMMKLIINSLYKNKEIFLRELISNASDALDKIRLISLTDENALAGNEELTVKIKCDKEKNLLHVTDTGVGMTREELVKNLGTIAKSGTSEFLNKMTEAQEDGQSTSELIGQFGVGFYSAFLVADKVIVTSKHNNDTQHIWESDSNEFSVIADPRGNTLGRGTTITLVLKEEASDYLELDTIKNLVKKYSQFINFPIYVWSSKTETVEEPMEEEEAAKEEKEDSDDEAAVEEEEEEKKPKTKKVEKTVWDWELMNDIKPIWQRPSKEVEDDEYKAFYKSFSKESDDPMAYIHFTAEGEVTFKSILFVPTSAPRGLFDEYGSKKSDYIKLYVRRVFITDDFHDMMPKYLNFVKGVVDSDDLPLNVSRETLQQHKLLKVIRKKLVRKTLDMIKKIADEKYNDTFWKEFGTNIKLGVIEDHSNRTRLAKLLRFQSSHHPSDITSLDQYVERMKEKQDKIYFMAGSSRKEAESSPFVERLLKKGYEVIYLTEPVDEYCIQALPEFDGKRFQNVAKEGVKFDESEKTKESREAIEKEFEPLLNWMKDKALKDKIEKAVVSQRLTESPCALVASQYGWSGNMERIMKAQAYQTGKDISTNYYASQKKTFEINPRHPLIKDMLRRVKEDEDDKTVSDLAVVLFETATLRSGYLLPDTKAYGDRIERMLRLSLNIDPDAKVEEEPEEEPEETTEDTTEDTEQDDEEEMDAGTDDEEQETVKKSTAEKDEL
Chain of MAP kinase-interacting serine/threonine-protein kinase 2 (Homo sapiens) (Q9HBH9 whole entry, looked up): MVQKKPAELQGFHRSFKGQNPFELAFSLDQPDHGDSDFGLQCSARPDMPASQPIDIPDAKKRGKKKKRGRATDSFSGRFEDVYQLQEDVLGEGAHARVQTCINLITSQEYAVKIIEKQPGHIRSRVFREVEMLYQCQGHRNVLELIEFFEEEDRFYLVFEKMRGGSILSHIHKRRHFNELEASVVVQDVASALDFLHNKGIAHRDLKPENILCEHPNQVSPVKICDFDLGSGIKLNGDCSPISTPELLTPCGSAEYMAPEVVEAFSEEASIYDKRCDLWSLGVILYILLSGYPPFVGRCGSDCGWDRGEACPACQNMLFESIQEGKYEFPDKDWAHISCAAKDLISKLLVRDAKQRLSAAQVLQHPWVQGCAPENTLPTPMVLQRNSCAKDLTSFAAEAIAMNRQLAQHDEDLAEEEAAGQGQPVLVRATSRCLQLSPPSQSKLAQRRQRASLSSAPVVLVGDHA

| SMILES | IC50 [1] [µM] | IC50 (Endoplasmin) [nM] | also measured |
| --- | --- | --- | --- |
| CC(C)NCCCn1c(Sc2ccc(Cl)cc2Cl)nc2c(N)nccc21 | > 50 | 3440 | IC50 [2]: 14.1 µM |
| Nc1ncnc2c1nc(Sc1cc(Cl)cc(Cl)c1)n2CCCCCC(F)(F)F | > 50 | 1650 | – |
| COC(=O)c1c(O)cc(O)c(Cl)c1CCc1nccn1Cc1ccccc1 | – | – | Activity [3]: Toxic; inhibition [4]: Active |
| Nc1ncnc2c1nc(Sc1cc(Cl)cc(Cl)c1)n2CCCCC(F)(F)F | – | 2740 | – |
| C#CCCCn1c(Sc2cc(Cl)c(Cl)cc2Cl)nc2c(N)ncnc21 | – | 170 | – |
| CC#CCn1c(Sc2cc(Cl)cc(Cl)c2)nc2c(N)ncnc21 | – | 5100 | – |
| CC(C)NCCCn1c(Sc2cc(Cl)cc(Cl)c2)nc2c(N)nccc21 | – | 1080 | IC50 [2]: 7.2 µM |
| C#CCCCCn1c(Sc2cc(Cl)cc(Cl)c2)nc2c(N)ncnc21 | > 50 | 665 | – |
| Nc1ncnc2c1nc(Sc1cc(Cl)cc(Cl)c1)n2CCc1ccccc1 | > 50 | > 2500 | – |
| CCCCn1c(Sc2cc(Cl)cc(Cl)c2)nc2c(N)ncnc21 | > 50 | – | – |
| CCCC(C)n1c(Sc2cc(Cl)cc(Cl)c2)nc2c(N)ncnc21 (stereo not drawn) | > 50 | 14300 | – |
| Nc1ncnc2c1nc(Sc1cc(Cl)cc(Cl)c1)n2CCCC(F)(F)F | – | 502 | – |
| Nc1ncnc2c1nc(Sc1cc(Cl)cc(Cl)c1)n2CCC(F)(F)F | – | 560 | – |
| CC(C)NCCCn1c(Sc2cc3c(cc2I)OCO3)nc2c(N)nccc21 | 0.028 | 101 | Ratio IC50 (Homo sapiens): 4 |
| CCCC(C)n1c(Sc2ccc(Cl)cc2Cl)nc2c(N)ncnc21 (stereo not drawn) | > 100 | 2480 | IC50 [2]: > 50 µM |
| C#CCCCn1c([S+]([O-])c2ccc(Cl)cc2Cl)nc2c(N)ncnc21 (stereo not drawn) | 24.9 | 5400 | – |

| SMILES | IC50 [1] [µM] | IC50 (Endoplasmin) [nM] | also measured |
| --- | --- | --- | --- |
| C#CCCCn1c(S(=O)(=O)c2ccc(Cl)cc2Cl)nc2c(N)ncnc21 | – | 4700 | – |
| Nc1ncnc2c1nc(Sc1cc(Cl)cc(Cl)c1)n2Cc1ccccc1 | > 50 | > 5000 | – |
| C#CCCn1c(Sc2cc(Cl)cc(Cl)c2)nc2c(N)ncnc21 | > 50 | 287 | – |
| Cc1ccc(Sc2nc3c(N)ncn(CCCNC(C)C)c-3n2)c(C)c1 | – | > 25000 | – |
| C#CCCCn1c(Cc2ccc(Cl)cc2Cl)nc2c(N)ncnc21 | > 100 | 700 | – |
| C#CCCCn1c(Oc2ccc(Cl)cc2Cl)nc2c(N)ncnc21 | > 100 | 500 | – |
| C#CCCCn1c(Sc2cc(C(F)(F)F)ccc2Cl)nc2c(N)ncnc21 | > 100 | 500 | IC50 [5]: > 100 µM |
| CC(C)NCCCn1c(Sc2cc3c(cc2N(C)C)OCO3)nc2c(N)ncnc21 | 0.1 | 265 | – |
| C#CCC(CC)n1c(Sc2ccc(Cl)cc2Cl)nc2c(N)ncnc21 (stereo not drawn) | > 50 | 920 | IC50 [2]: > 50 µM |
| C#CCC(C)n1c(Sc2ccc(Cl)cc2Cl)nc2c(N)ncnc21 (stereo not drawn) | > 50 | 5000 | – |
| C#CCC(CC)n1c(Sc2cc(Cl)cc(Cl)c2)nc2c(N)ncnc21 (stereo not drawn) | > 100 | > 5000 | – |
| C#CCC(C)n1c(Sc2cc(Cl)cc(Cl)c2)nc2c(N)ncnc21 (stereo not drawn) | > 50 | 5800 | – |
| C#CCCCn1c(C(=O)c2ccc(Cl)cc2Cl)nc2c(N)ncnc21 | > 100 | 340 | IC50 [2]: 4.98 µM |
| C#CCCn1c(Sc2ccc(Cl)cc2Cl)nc2c(N)ncnc21 | > 50 | 390 | IC50 [2]: 7.23 µM |
| C#CCCCn1c(Sc2c(C)cc(C)cc2C)nc2c(N)ncnc21 | > 500 | 2100 | IC50 [5]: > 500 µM |

Second part, led by results:

| IC50 [1] [µM] | IC50 (Endoplasmin) [nM] | SMILES | also measured |
| --- | --- | --- | --- |
| – | 11500 | C#CCCCn1c(Sc2cc(C)cc(C)c2)nc2c(N)ncnc21 | – |
| 1.96 | 695 | C#CCCCn1c(Sc2ccc(Cl)c(Cl)c2)nc2c(N)ncnc21 | – |
| > 100 | 6200 | C#CCCCn1c(Sc2ccccc2OC)nc2c(N)ncnc21 | IC50 [5]: > 100 µM |
| – | 1400 | C#CCCCn1c(Sc2ccccc2OC(F)(F)F)nc2c(N)ncnc21 | – |
| > 500 | 260 | C#CCCCn1c(Sc2cc(Cl)cc(Cl)c2)nc2c(N)ncnc21 | IC50 [5]: > 500 µM; IC50 [2]: 83.6 µM |
| > 50 | 390 | C#CCCCn1c(Sc2ccc(Br)cc2Cl)nc2c(N)ncnc21 | – |
| – | 1130 | C#CCCCn1c(Sc2ccc(OC)cc2)nc2c(N)ncnc21 | – |
| – | 530 | C#CCCCn1c(Sc2cc(Cl)ccc2Cl)nc2c(N)ncnc21 | – |
| 16 | 430 | C#CCCCn1c(Sc2ccc(Cl)c(Cl)c2Cl)nc2c(N)ncnc21 | IC50 [5]: 39.5 µM; IC50 [2]: 3.6 µM |
| > 100 | 240 | C#CCCCn1c(Sc2cc(Cl)cc(Br)c2)nc2c(N)ncnc21 | IC50 [5]: > 100 µM |
| – | 1500 | C#CCCCn1c(Sc2ccc(Cl)cc2)nc2c(N)ncnc21 | – |
| – | 120 | C#CCCCn1c(Sc2ccc(Cl)cc2Cl)nc2c(N)ncnc21 | inhibition [6]: 34%; inhibition [7]: 32% |
| > 50 | 290 | C#CCCCn1c(Sc2cc(Br)cc(Br)c2)nc2c(N)ncnc21 | – |
| – | 350 | C#CCCCn1c(Sc2ccccc2Cl)nc2c(N)ncnc21 | – |
| 8.3 | 1900 | C#CCCCn1c(Sc2cc(Cl)nc(Cl)c2)nc2c(N)ncnc21 | IC50 [2]: 9.6 µM |
| > 50 | 34500 | C#CCCCn1c(Sc2ccc(OC)cc2OC)nc2c(N)ncnc21 | IC50 [5]: > 50 µM |
| – | 29400 | C#CCCCn1c(Sc2ccccc2CO)nc2c(N)ncnc21 | – |
